One assay relates to Enterococcus faecalis. The experiment in a line: Antimicrobial activity against Streptococcus faecalis by twofold serial broth microdilution assay. The assay is classed as functional. The procedure, abridged:
(§1)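 Twofold serial broth microdilution in sterile Mueller-Hinton broth, over 500 µg/ml to 7.8 µg/ml. Samples were added as solutions in Me₂CO or MeOH, with solvent blanks included. After 24 h at 37°, MIC was taken as the lowest concentration that inhibited growth.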

The subject of another assay is Escherichia coli. The experiment in a line: Antimicrobial activity against Escherichia coli by twofold serial broth microdilution assay. The assay is classed as functional. In outline: as §1
The next assay relates to Shigella dysenteriae. The experiment in a line: Antimicrobial activity against Shigella dysenteriae by twofold serial broth microdilution assay. The assay is classed as functional. In general terms: Broth dilution looks for growth in wells or tubes with falling amounts of substance.
The subject of the next assay is Salmonella typhimurium. The experiment in a line: Antimicrobial activity against Salmonella Typhimurium by twofold serial broth microdilution assay. It counts as functional, Salmonella enterica subsp. enterica serovar Typhimurium. The settings on record: Salmonella enterica. In outline:
as §1

For a further assay, the system named is Pseudomonas aeruginosa. The experiment in a line: Antimicrobial activity against Pseudomonas aeruginosa by twofold serial broth microdilution assay. The assay is classed as functional. In outline: as §1
In another assay the test system is Candida albicans. The experiment in a line: Antimicrobial activity against Candida albicans by twofold serial broth microdilution assay. The assay is classed as functional. The procedure, abridged: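 Samples were added as Me₂CO or MeOH solutions, with solvent blanks. Incubation was 24 h at 37°. MIC was the lowest concentration preventing visible growth of the organism.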

The test system of the next assay is Staphylococcus aureus. The experiment in a line: Antimicrobial activity against Staphylococcus aureus by twofold serial broth microdilution assay. It counts as functional. The procedure, abridged:
as §1

The next assay concerns Vibrio cholerae. The experiment in a line: Antimicrobial activity against Vibrio cholerae by twofold serial broth microdilution assay. It counts as functional.

Converted amounts (≈) assume the structure as drawn.

As to `C=CCC1=C(O)C(=O)C2=C(C1=O)[C@H](O)C[C@H]1C(C)(C)CCC[C@]21C`, the MIC against Enterococcus faecalis was no less than 500 µg/mL; in the assay on Escherichia coli it was no less than 500 µg/mL; with Shigella dysenteriae, no less than 500 µg/mL; in the assay on Salmonella typhimurium, no less than 500 µg/mL; against Pseudomonas aeruginosa it was 250 µg/mL (≈ 757 µM); in the assay on Candida albicans, 125 µg/mL (≈ 378 µM).
As to `CC(C)C1=C(O)C(=O)C2=C(C1=O)[C@H](O)C[C@H]1C(C)(C)CCC[C@]21C` [HORMINONE], the MIC is 7.8 µg/mL (≈ 23.5 µM) with Staphylococcus aureus; 7.8 µg/mL (≈ 23.5 µM) in the assay with Vibrio cholerae; no less than 500 µg/mL in the assay on Enterococcus faecalis; no less than 500 µg/mL in the assay on Escherichia coli; no less than 500 µg/mL with Shigella dysenteriae; no less than 500 µg/mL in the assay on Salmonella typhimurium. Moreover, the MIC with Pseudomonas aeruginosa and against Candida albicans was 250 µg/mL (≈ 752 µM) throughout.

Broadly, the MIC is the smallest concentration in the dilution series that meets the test's criterion for growth inhibition.

Source of the values: ChEMBL document CHEMBL1159207, “Structure and antimicrobial activity of diterpenes from the roots of Plectranthus hereroensis” (1994).
